In ChEMBL document CHEMBL4368872, “Synthesis and anticonvulsant activity of phenoxyacetyl derivatives of amines, including aminoalkanols and amino acids” (Medchemcomm, 2018):
Active and inactive are the calls of the source. No cut-off for these calls is given here.

Assays:
[1] = Neurotoxicity in Sprague-Dawley rat at 100 mg/kg, ip measured after 1 hr by rotarod test; format: toxicity, organism-based; details: in vivo
Method in brief: (§1)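 Rat neurotoxicity after i.p. or p.o. dosing was scored as animals impaired / animals tested at each time point. For p.o. dosing, TD50 was obtained by probit analysis.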

[2] = Neurotoxicity in CF-1 mouse at 100 mg/kg, ip measured after 1 hr by rotarod test; format: toxicity, organism-based; details: in vivo
Method in brief: (§2)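 Mice dosed i.p. were placed on a 1 in. knurled rod turning at 6 rpm. Toxicity was scored as failure to keep balance for at least 1 min, i.e. falling off three or more times. Results are reported as animals showing toxicity / animals tested at each time point.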

[3] = Neurotoxicity in Sprague-Dawley rat at 30 mg/kg, po measured after 0.25 hrs by rotarod test; format: toxicity, organism-based; details: in vivo; method in brief: as §1
Rattus norvegicus [4] = test: Anticonvulsant activity in Sprague-Dawley rat model of maximal electroshock-induced seizure assessed as suppression of tonic hind limb extension at 30 mg/kg, po measured at 2 hrs post dose; format: functional, organism-based
Method in brief: (§3)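 Rats given 30 mg/kg p.o. and tested by maximal electroshock at 150 mA. Scored as number protected / number tested (4 per group) at 0.25, 0.5, 1, 2 and 4 h after dosing.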

Salmonella typhimurium [5] = test: Antimutagenic activity against Salmonella typhimurium TA100 assessed as inhibition of NaN3-induced mutation at 50 ug/plate preincubated for 30 mins followed by top agar addition and measured after 48 hrs in presence of liver S9 fraction by Ames test relative to control; format: organism-based; details: salmonella enterica subsp. enterica serovar typhimurium, s9, 48 h
Mus musculus [6] = test: Anticonvulsant activity in CF-1 mouse model of maximal electroshock-induced seizure assessed as suppression of tonic hind limb extension at 100 mg/kg, ip measured at 1 hr post dose; format: functional, organism-based
Method in brief: (§4)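 Mice dosed i.p. and given maximal electroshock at 50 mA. Read-out is protection, reported as number protected / number tested at 0.25, 0.5, 1 and 4 h after dosing.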

[7] = Neurotoxicity in Sprague-Dawley rat at 30 mg/kg, po measured after 4 hrs by rotarod test; format: toxicity, organism-based; details: in vivo; method in brief: as §1
Mus musculus [8] = test: Anticonvulsant activity in CF-1 mouse model of maximal electroshock-induced seizure assessed as suppression of tonic hind limb extension at 300 mg/kg, ip measured at 0.5 hrs post dose; format: functional, organism-based; method in brief: as §4
Salmonella typhimurium [9] = test: Antimutagenic activity against Salmonella typhimurium TA1535 assessed as inhibition of NaN3-induced mutation at 500 ug/plate preincubated for 30 mins followed by top agar addition and measured after 48 hrs in presence of liver S9 fraction by Ames test relative to control; format: organism-based; details: salmonella enterica subsp. enterica serovar typhimurium, s9, 48 h
[10] = Intrinsic clearance in rat liver microsomes at 20 uM preincubated for 15 mins followed by NADPH generating system addition and measured after 5 to 60 mins by LC-MS/MS analysis; format: ADME, Microsome; details: read-out: CLH
Method in brief: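 Test compound at 20 µM preincubated 15 min with male rat liver microsomes (0.4 mg ml⁻¹) in 100 mM potassium phosphate, pH 7.4. Started with NADP⁺ (3.4 mM), glucose 6-phosphate (7.7 mM) and G6PDH (0.6 U ml⁻¹). Run 5–60 min at 37 °C in duplicate, stopped with cold perchloric acid plus internal standard, supernatant analysed by LC-MS/MS. Half-life and Cl_int derived by literature methods.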

[11] = Neurotoxicity in CF-1 mouse at 100 mg/kg, ip measured after 4 hrs by rotarod test; format: toxicity, organism-based; details: in vivo; method in brief: as §2
Mus musculus [12] = test: Anticonvulsant activity in CF-1 mouse model of subcutaneous pentylenetetrazole-induced seizure assessed as reduction in convulsions at 300 mg/kg, ip measured at 0.5 hrs post dose; format: functional, organism-based
Method in brief: (§5)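 Mice dosed i.p., then given pentylenetetrazole 85 mg/kg in 0.9% NaCl s.c. into the posterior midline of the neck. Seizures watched for at least 30 min. Scored as protected / tested at 0.5 and 4 h.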

[13] = Neurotoxicity in Sprague-Dawley rat at 30 mg/kg, po measured after 0.5 hrs by rotarod test; format: toxicity, organism-based; details: in vivo; method in brief: as §1
Mus musculus [14] = test: Anticonvulsant activity in CF-1 mouse model of maximal electroshock-induced seizure assessed as suppression of tonic hind limb extension at 100 mg/kg, ip measured at 0.5 hrs post dose; format: functional, organism-based; method in brief: as §4
[15] = Retention time of the compound in rat liver microsomes by LC-MS/MS analysis; format: ADME, Microsome
[16] = Neurotoxicity in Sprague-Dawley rat at 100 mg/kg, ip measured after 0.5 hrs by rotarod test; format: toxicity, organism-based; details: in vivo; method in brief: as §1
Mus musculus [17] = test: Anticonvulsant activity in CF-1 mouse model of maximal electroshock-induced seizure assessed as suppression of tonic hind limb extension at 300 mg/kg, ip measured at 4 hrs post dose; format: functional, organism-based; method in brief: as §4
Mus musculus [18] = test: Anticonvulsant activity in CF-1 mouse model of subcutaneous pentylenetetrazole-induced seizure assessed as reduction in convulsions at 30 mg/kg, ip measured at 4 hrs post dose; format: functional, organism-based; method in brief: as §5
Salmonella typhimurium [19] = test: Antimutagenic activity against Salmonella typhimurium TA1535 assessed as inhibition of NaN3-induced mutation at 250 ug/plate preincubated for 30 mins followed by top agar addition and measured after 48 hrs in presence of liver S9 fraction by Ames test relative to control; format: organism-based; details: salmonella enterica subsp. enterica serovar typhimurium, s9, 48 h
Mus musculus [20] = test: Anticonvulsant activity in CF-1 mouse model of subcutaneous pentylenetetrazole-induced seizure assessed as reduction in convulsions at 30 mg/kg, ip measured at 0.5 hrs post dose; format: functional, organism-based; method in brief: as §5
Mus musculus [21] = test: Anticonvulsant activity in CF-1 mouse model of subcutaneous pentylenetetrazole-induced seizure assessed as reduction in convulsions at 300 mg/kg, ip measured at 4 hrs post dose; format: functional, organism-based; method in brief: as §5
[22] = Neurotoxicity in CF-1 mouse at 100 mg/kg, ip measured after 0.5 hrs by rotarod test; format: toxicity, organism-based; details: in vivo; method in brief: as §2
[23] = Mutagenicity in Salmonella typhimurium TA1535 assessed as mutagenicity index at 50 to 500 ug/plate preincubated for 30 mins followed by top agar addition and measured after 48 hrs in presence of liver S9 fraction by Ames test; format: toxicity, subcellular; details: salmonella enterica subsp. enterica serovar typhimurium, s9, 48 h
Method in brief: (§6)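 Ames plate incorporation in S. typhimurium TA100 or TA1535, with or without S9. Overnight culture, compound in DMSO (50–500 µg per plate) and buffer or S9 mix preincubated 30 min at 37 °C, then top agar on glucose minimal agar. Incubated 48 h at 37 °C, revertants counted in triplicate. Vehicle negative control; NaN3 (−S9) and 2AA (+S9) positive controls. MI = revertants with compound / negative-control revertants; MI ≥ 2 with dose-response counts as positive.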

Mus musculus [24] = test: Anticonvulsant activity in CF-1 mouse model of subcutaneous pentylenetetrazole-induced seizure assessed as reduction in convulsions at 100 mg/kg, ip measured at 0.5 hrs post dose; format: functional, organism-based; method in brief: as §5
[25] = Mutagenicity in Salmonella typhimurium TA100 assessed as mutagenicity index at 50 to 500 ug/plate preincubated for 30 mins followed by top agar addition and measured after 48 hrs in absence of liver S9 fraction by Ames test; format: toxicity; details: salmonella enterica subsp. enterica serovar typhimurium, s9, 48 h; method in brief: as §6
Rattus norvegicus [26] = test: Anticonvulsant activity in Sprague-Dawley rat model of maximal electroshock-induced seizure assessed as suppression of tonic hind limb extension at 30 mg/kg, po measured at 0.5 hrs post dose; format: functional, organism-based; method in brief: as §3
[27] = Neurotoxicity in Sprague-Dawley rat at 30 mg/kg, po measured after 2 hrs by rotarod test; format: toxicity, organism-based; details: in vivo; method in brief: as §1
[28] = Neurotoxicity in CF-1 mouse at 300 mg/kg, ip measured after 4 hrs by rotarod test; format: toxicity, organism-based; details: in vivo; method in brief: as §2
[29] = Neurotoxicity in CF-1 mouse at 30 mg/kg, ip measured after 4 hrs by rotarod test; format: toxicity, organism-based; details: in vivo; method in brief: as §2

Row | SMILES | Activity [1] | Activity [2] | Activity [3] | Activity (Rattus norvegicus [4]) | inhibition (INH) (Salmonella typhimurium [5]) [%] | Activity (Mus musculus [6]) | Activity [7] | Activity (Mus musculus [8]) | inhibition (INH) (Salmonella typhimurium [9]) [%] | microsomal CLint at 20 µM [10] [µL/min/mg] | Activity [11] | Activity (Mus musculus [12]) | Activity [13] | Activity (Mus musculus [14]) | Retention_time [15] [min] | Activity [16] | Activity (Mus musculus [17]) | Activity (Mus musculus [18]) | inhibition (INH) (Salmonella typhimurium [19]) [%] | Activity (Mus musculus [20]) | other results
1 | Cc1cccc(C)c1OCC(=O)N[C@H](C)CO | Non-Toxic | Non-Toxic | Non-Toxic | inactive | 57 | inactive | Non-Toxic | Active | 31 | 9.5 | Non-Toxic | inactive | Non-Toxic | inactive | 4.73 | Non-Toxic | inactive | inactive | 47 | inactive | Activity (Mus musculus [21]): inactive; Activity [22]: Non-Toxic; Activity index [23]: 0.7 to 1.7; Activity (Mus musculus [24]): inactive; Activity index [25]: 0.7 to 1.7; Activity (Rattus norvegicus [26]): Active; Activity [27]: Non-Toxic; Activity [28]: Non-Toxic; Activity [29]: Non-Toxic
2 | CCC(O)CNC(=O)COc1c(C)cccc1C (stereo not drawn) | Non-Toxic | Non-Toxic | Non-Toxic | inactive | 21 | inactive | Non-Toxic | Active | 27 | 57 | Non-Toxic | inactive | Non-Toxic | inactive | 5.15 | Toxic | inactive | inactive | 56 | inactive | Activity (Mus musculus [21]): inactive; Activity [22]: Non-Toxic; Activity index [23]: 0.7 to 1.7; Activity (Mus musculus [24]): inactive; Activity index [25]: 0.7 to 1.7; Activity (Rattus norvegicus [26]): Active; Activity [27]: Non-Toxic; Activity [28]: Non-Toxic; Activity [29]: Non-Toxic
